From ChEMBL document CHEMBL5136969, “A niclosamide-tobramycin hybrid adjuvant potentiates cefiderocol against P. aeruginosa” (2021)
Calls of active or inactive are those of the source.

Legend:
Pseudomonas aeruginosa [1] = test: Antibacterial activity against MDR clinical isolate Pseudomonas aeruginosa PA88949 assessed as reduction in bacterial growth after 18 hrs by microbroth dilution method; assay type: functional
Summary of the method: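 Broth microdilution per CLSI in Mueller-Hinton broth (MHB). Overnight cultures were adjusted to 0.5 McFarland in saline, diluted 1:50 in MHB, and added at about 5 × 10^5 CFU/mL final to equal volumes of 2-fold serial dilutions of agent. Incubation was 18 h at 37 °C. MIC was the lowest concentration with no visible turbidity, confirmed by absorbance at 590 nm.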

Pseudomonas aeruginosa [2] = test: Potentiation of moxifloxacin-induced antibiotic activity against Pseudomonas aeruginosa PAO1 assessed as reduction in microbial growth at 8 ug/ml up to 24 hrs by microbroth dilution method; assay type: functional; conditions: dose 8 µg/ml
Klebsiella pneumoniae = test: Antibacterial activity against Klebsiella pneumoniae KP113254 assessed as potentiation of cefiderocol antibacterial activity by measuring FIC after 18 hrs by microbroth dilution method; assay type: functional
Summary of the method: (§1)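 Checkerboard in MHB. Cefiderocol was 2-fold serially diluted along one axis and the adjuvant along the other. Inoculum was prepared from 0.5 McFarland saline suspensions diluted 1:50 in MHB, giving about 5 × 10^5 CFU/mL final. Plates ran 18 h at 37 °C, with turbidity confirmed at 590 nm. FIC = combination MIC ÷ MIC alone for each agent, and FIC index = sum of both. Interpretation: ≤0.5 synergy, >0.5–4 additive, >4 antagonism.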

Pseudomonas aeruginosa [3] = test: Potentiation of fosfomycin-induced antibiotic activity against Pseudomonas aeruginosa PAO1 assessed as MIC fold reduction at 8 ug/ml after 18 hrs by microbroth dilution method; assay type: functional; conditions: dose 8 µg/ml
Summary of the method: (§2)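 Adjuvant held at a fixed 8 μg/mL while the antibiotic was 2-fold serially diluted in Mueller-Hinton broth (MHB), per CLSI microbroth dilution. Overnight cultures were adjusted in saline to 0.5 McFarland, then diluted 1:50 in MHB to about 5 × 10^5 CFU/mL final, and incubated 18 h at 37 °C. MIC was the lowest concentration with no visible turbidity, confirmed at 590 nm. Fold potentiation = MIC alone / MIC with adjuvant.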

Pseudomonas aeruginosa [4] = test: Potentiation of niclosamide-induced antibiotic activity against Pseudomonas aeruginosa PAO1 assessed as MIC fold reduction at 8 ug/ml after 18 hrs by microbroth dilution method; assay type: functional; conditions: dose 8 µg/ml
Acinetobacter baumannii [5] = test: Potentiation of colistin-induced antibiotic activity against Acinetobacter baumannii ATCC 17978 assessed as MIC fold reduction at 8 ug/ml after 18 hrs by microbroth dilution method; assay type: functional; conditions: dose 8 µg/ml; summary of the method: as §2
Pseudomonas aeruginosa [6] = test: Antibacterial activity against MDR clinical isolate Pseudomonas aeruginosa PA109084 assessed as potentiation of cefiderocol antibacterial activity by measuring FIC index after 18 hrs by microbroth dilution method; assay type: functional; summary of the method: as §1
Pseudomonas aeruginosa [7] = test: Potentiation of moxifloxacin-induced antibiotic activity against Pseudomonas aeruginosa PA263 assessed as MIC fold reduction in ID-CAMHB condition at 8 ug/ml after 18 hrs by microbroth dilution method; assay type: functional, organism-based; conditions: dose 8.0 µg/ml
Escherichia coli [8] = test: Potentiation of ceftolozane-induced antibiotic activity against Escherichia coli ATCC 25922 assessed as MIC fold reduction at 8 ug/ml after 18 hrs by microbroth dilution method; assay type: functional; conditions: dose 8 µg/ml; summary of the method: as §2
Pseudomonas aeruginosa [9] = test: Antibacterial activity against MDR clinical isolate Pseudomonas aeruginosa PA109084 assessed as reduction in bacterial growth after 18 hrs in presence of cefiderocol by microbroth dilution method; assay type: functional; summary of the method: as §1
Pseudomonas aeruginosa [10] = test: Antibacterial activity against MDR clinical isolate Pseudomonas aeruginosa PA101885 assessed as potentiation of cefiderocol antibacterial activity by measuring FIC index after 18 hrs by microbroth dilution method; assay type: functional; summary of the method: as §1
Escherichia coli [11] = test: Potentiation of erythromycin-induced antibiotic activity against Escherichia coli ATCC 25922 assessed as MIC fold reduction at 8 ug/ml after 18 hrs by microbroth dilution method; assay type: functional; conditions: dose 8 µg/ml; summary of the method: as §2
Pseudomonas aeruginosa [12] = test: Antibacterial activity against MDR clinical isolate Pseudomonas aeruginosa PA86052 assessed as reduction in bacterial growth after 18 hrs by microbroth dilution method; assay type: functional
Summary of the method: (§3)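 CLSI broth microdilution. Overnight cultures were adjusted in saline to 0.5 McFarland, diluted 1:50 in Mueller-Hinton broth (MHB), and inoculated at about 5 × 10^5 CFU/mL. Agents were 2-fold serially diluted in MHB, mixed 1:1 with inoculum, and held at 37 °C for 18 h. MIC was the lowest concentration with no visible turbidity, confirmed at 590 nm.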

Acinetobacter baumannii [13] = test: Potentiation of cefotaxime-induced antibiotic activity against Acinetobacter baumannii ATCC 17978 assessed as MIC fold reduction at 8 ug/ml after 18 hrs by microbroth dilution method; assay type: functional; conditions: dose 8 µg/ml
Summary of the method: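 Initial screen in MHB using a fixed 8 μg mL−1 of adjuvant combined with each antibiotic under 2-fold dilution. Broth microdilution used about 5 × 10^5 CFU/mL at 37 °C for 18 h, with visible turbidity read and confirmed at 590 nm. Fold-potentiation = antibiotic MIC alone ÷ antibiotic MIC with adjuvant.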

Acinetobacter baumannii [14] = test: Potentiation of piperacilin-induced antibiotic activity against Acinetobacter baumannii ATCC 17978 assessed as MIC fold reduction at 8 ug/ml after 18 hrs by microbroth dilution method; assay type: functional; conditions: dose 8 µg/ml
Pseudomonas aeruginosa [15] = test: Potentiation of colistin-induced antibiotic activity against Pseudomonas aeruginosa PAO1 assessed as MIC fold reduction at 8 ug/ml after 18 hrs by microbroth dilution method; assay type: functional; conditions: dose 8 µg/ml; summary of the method: as §2
Pseudomonas aeruginosa [16] = test: Potentiation of ceftazidime-induced antibiotic activity against […] Pseudomonas aeruginosa PAO1 assessed as MIC fold reduction at 8 ug/ml after 18 hrs by microbroth dilution method; assay type: functional, organism-based; conditions: dose 8.0 µg/ml; summary of the method: as §2
Escherichia coli [17] = test: Potentiation of moxifloxacin-induced antibiotic activity against Escherichia coli ATCC 25922 assessed as MIC fold reduction at 8 ug/ml after 18 hrs by microbroth dilution method; assay type: functional; conditions: dose 8 µg/ml; summary of the method: as §2
Acinetobacter baumannii [18] = test: Potentiation of fosfomycin-induced antibiotic activity against Acinetobacter baumannii ATCC 17978 assessed as MIC fold reduction at 8 ug/ml after 18 hrs by microbroth dilution method; assay type: functional; conditions: dose 8 µg/ml; summary of the method: as §2
Pseudomonas aeruginosa [19] = test: Antibacterial activity against MDR clinical isolate Pseudomonas aeruginosa PA100036 assessed as potentiation of cefiderocol antibacterial activity by measuring FIC index after 18 hrs by microbroth dilution method; assay type: functional
Summary of the method: (§4)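 Checkerboard in MHB (iron-replete, not iron-depleted CAMHB). Cefiderocol was 2-fold serially diluted along one axis and the adjuvant along the other. Inoculum was 0.5 McFarland diluted 1:50, about 5 × 10^5 CFU/mL final. Incubation was 18 h at 37 °C, with turbidity read visually and confirmed at 590 nm. FIC was the MIC in combination over the MIC alone for each agent, and the FIC index was their sum. Cut-offs were ≤0.5 synergy, >0.5–4 additive, >4 antagonism.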

Staphylococcus aureus = test: Antibacterial activity against Staphylococcus aureus ATCC 29213 assessed as reduction in bacterial growth after 18 hrs by microbroth dilution method; assay type: functional; summary of the method: as §3
Escherichia coli [20] = test: Potentiation of tobramycin-induced antibiotic activity against Escherichia coli ATCC 25922 assessed as MIC fold reduction at 8 ug/ml after 18 hrs by microbroth dilution method; assay type: functional; conditions: dose 8 µg/ml
Pseudomonas aeruginosa [21] = test: Antibacterial activity against colistin-resistant clinical isolate Pseudomonas aeruginosa PA114228 assessed as reduction in bacterial growth after 18 hrs in presence of cefiderocol by microbroth dilution method; assay type: functional; summary of the method: as §4
Escherichia coli [22] = test: Potentiation of linezolid-induced antibiotic activity against Escherichia coli ATCC 25922 assessed as MIC fold reduction at 8 ug/ml after 18 hrs by microbroth dilution method; assay type: functional; conditions: dose 8 µg/ml; summary of the method: as §2

NC[C@H]1O[C@H](O[C@H]2[C@H](OCCCCc3cn(-c4ccc(NC(=O)c5cc(Cl)ccc5O)cc4)nn3)[C@@H](O[C@H]3O[C@H](CO)[C@@H](O)[C@H](N)[C@H]3O)[C@H](N)C[C@@H]2N)[C@H](N)C[C@@H]1O gave an MIC (Pseudomonas aeruginosa [1]) greater than 128 µg/mL, an Activity (Pseudomonas aeruginosa [2]) greater than 3 log10CFU/ml and an FIC (Klebsiella pneumoniae) of 0.5. For the same compound, the “fold change (FC)” value (Pseudomonas aeruginosa [3]) was 4, the “fold change (FC)” value (Pseudomonas aeruginosa [4]) was 4 and the “fold change (FC)” value (Acinetobacter baumannii [5]) was 4. For the same compound, the FIC (Pseudomonas aeruginosa [6]) was 0.004, the Activity (Pseudomonas aeruginosa [7]) was “Active” and the “fold change (FC)” value (Escherichia coli [8]) was 4. For the same compound, the MIC (Pseudomonas aeruginosa [9]) was 0.5 µg/mL, the FIC (Pseudomonas aeruginosa [10]) was 0.017 and the “fold change (FC)” value (Escherichia coli [11]) was 4. For the same compound, the MIC (Pseudomonas aeruginosa [12]) was greater than 128 µg/mL, the “fold change (FC)” value (Acinetobacter baumannii [13]) was 4 and the “fold change (FC)” value (Acinetobacter baumannii [14]) was 4. The “fold change (FC)” value (Pseudomonas aeruginosa [15]) was 4, the Activity (Pseudomonas aeruginosa [16]) was “Active” and the “fold change (FC)” value (Escherichia coli [17]) was 4. The “fold change (FC)” value (Acinetobacter baumannii [18]) was 4, the FIC (Pseudomonas aeruginosa [19]) was 1 and the MIC (Staphylococcus aureus) was greater than 128 µg/mL. For the same compound, the “fold change (FC)” value (Escherichia coli [20]) was 4, the MIC (Pseudomonas aeruginosa [21]) was 16 µg/mL and the “fold change (FC)” value (Escherichia coli [22]) was 4.
